{"source": "ChEMBL document CHEMBL1255395", "about": "“Laninamivir prodrug CS-8958, a long-acting neuraminidase inhibitor, shows superior anti-influenza virus activity after a single administration” (Antimicrob Agents Chemother, 2010)", "key": {"Influenza A virus [1]": {"tested_on": "Influenza A virus", "assay": "Antimicrobial activity against Influenza A virus (A/Puerto Rico/8/34(H1N1)) infected in BALB/c mouse assessed as increase in mouse survival at 14 mg/kg, itn administered for 7 days before infection", "format": "functional, organism-based", "set-up": "dose 14 mg/kg", "conditions": "A/Puerto Rico/8/1934(H1N1)"}, "Influenza B virus [2]": {"tested_on": "Influenza B virus", "assay": "Antimicrobial activity against Influenza B virus (B/Malaysia/2506/2004) infected itn dosed Mustela putorius furo assessed as nasal viral titer treated after 4 hrs post infection measured after 3 days", "format": "functional, organism-based", "in_short": "(§1)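 Ferrets (600–800 g), seronegative by hemagglutination inhibition, anaesthetized with ketamine/xylazine and infected with B/Malaysia/2506/2004, 1,000 PFU/100 μl. From 4 hpi they received either a single intranasal dose (saline, 0.05 or 0.5 μmol/kg) or 25 mg/kg oral twice daily. Nasal wash titers measured by MDCK plaque assay on days 1, 2 and 3, log10 PFU/ml (n = 5). Undetectable samples entered at the lower limit of detection.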"}, "Influenza B virus [3]": {"tested_on": "Influenza B virus", "assay": "Antimicrobial activity against Influenza B virus (B/Malaysia/2506/2004) infected itn dosed Mustela putorius furo assessed as nasal viral titer treated after 4 hrs post infection measured after 1 day", "format": "functional, organism-based", "in_short": "as §1"}, "Influenza B virus [4]": {"tested_on": "Influenza B virus", "assay": "Antimicrobial activity against Influenza B virus (B/Malaysia/2506/2004) infected itn dosed Mustela putorius furo assessed as nasal viral titer treated after 4 hrs post infection measured after 2 days", "format": "functional, organism-based", "in_short": "as §1"}, "Influenza B virus [5]": {"tested_on": "Influenza B virus", "assay": "Antimicrobial activity against Influenza B virus (B/Hong Kong/05/1972) infected in BALB/c mouse assessed as increase in mouse survival at 1.1 mg/kg, itn administered for 7 days before infection measured at day 20", "format": "functional"}, "Influenza A virus [6]": {"tested_on": "Influenza A virus", "assay": "Antimicrobial activity against Influenza A virus (A/Puerto Rico/8/34(H1N1)) infected in BALB/c mouse assessed as reduction in viral titer in lung at 0.17 mg/kg, itn administered 11 hrs post infection measured after 83 hrs post infection", "format": "functional, organism-based", "set-up": "dose 0.17 mg/kg", "conditions": "A/Puerto Rico/8/1934(H1N1)", "in_short": "(§2)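 BALB/c mice infected intranasally with A/PR/8/34 at 30 PFU. Intranasal dosing at 0.5 μmol/kg began at 11 hpi, either repeated twice daily or given once followed by twice-daily saline. Lungs (n = 3) were taken at 35, 59 and 83 hpi and homogenized. Titers were measured by MDCK plaque assay as log10 PFU/lungs. Two-way ANOVA and Dunnett test were applied.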"}, "Influenza A virus [7]": {"tested_on": "Influenza A virus", "assay": "Antimicrobial activity against Influenza A virus (A/Puerto Rico/8/34(H1N1)) infected in BALB/c mouse assessed as increase in mouse survival at 7 mg/kg, itn administered for 7 days before infection", "format": "functional, organism-based", "set-up": "dose 7 mg/kg", "conditions": "A/Puerto Rico/8/1934(H1N1)"}, "Influenza B virus [8]": {"tested_on": "Influenza B virus", "assay": "Antimicrobial activity against Influenza B virus (B/Hong Kong/05/1972) infected in BALB/c mouse assessed as increase in mouse survival at 3.3 mg/kg, itn administered for 7 days before infection", "format": "functional, organism-based", "set-up": "dose 3.3 mg/kg"}, "Influenza A virus [9]": {"tested_on": "Influenza A virus", "assay": "Antimicrobial activity against Influenza A virus (A/Puerto Rico/8/34(H1N1)) infected in BALB/c mouse assessed as increase in mouse survival at 3.3 mg/kg, itn administered for 7 days before infection", "format": "functional, organism-based", "set-up": "dose 3.3 mg/kg", "conditions": "A/Puerto Rico/8/1934(H1N1)"}, "Influenza A virus [10]": {"tested_on": "Influenza A virus", "assay": "Antimicrobial activity against Influenza A virus (A/Puerto Rico/8/34(H1N1)) infected in BALB/c mouse assessed as increase in mouse survival at 4.7 mg/kg, itn administered for 7 days before infection", "format": "functional, organism-based", "set-up": "dose 4.7 mg/kg", "conditions": "A/Puerto Rico/8/1934(H1N1)"}, "Influenza A virus [11]": {"tested_on": "Influenza A virus", "assay": "Antimicrobial activity against Influenza A virus (A/Puerto Rico/8/34(H1N1)) infected in BALB/c mouse assessed as reduction in viral titer in lung at 14 mg/kg, itn administered for 7 days before infection", "format": "functional, organism-based", "set-up": "dose 14 mg/kg", "conditions": "A/Puerto Rico/8/1934(H1N1)", "in_short": "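Female BALB/c mice (5–6 wk) given one intranasal dose in saline (50 μl) 7 days before intranasal infection with A/PR/8/34, 500 PFU. Lungs (three mice per time point) excised on days 1, 2, 3 and 4 and homogenized in PBS-BSA/PS. Titer determined by MDCK plaque assay, read as log10 PFU/lungs, mean ± SD (n = 3). AUC expressed as percent of saline control.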"}, "Influenza B virus [12]": {"tested_on": "Influenza B virus", "assay": "Antimicrobial activity against Influenza B virus (B/Hong Kong/05/1972) infected in BALB/c mouse assessed as increase in mouse survival at 9.6 mg/kg, itn administered for 7 days before infection", "format": "functional, organism-based", "set-up": "dose 9.6 mg/kg"}, "Influenza A virus [13]": {"tested_on": "Influenza A virus", "assay": "Antimicrobial activity against Influenza A virus (A/Puerto Rico/8/34(H1N1)) infected in BALB/c mouse assessed as increase in mouse survival at 1.6 mg/kg, itn administered for 7 days before infection", "format": "functional, organism-based", "set-up": "dose 1.6 mg/kg", "conditions": "A/Puerto Rico/8/1934(H1N1)"}, "Influenza A virus [14]": {"tested_on": "Influenza A virus", "assay": "Antimicrobial activity against Influenza A virus (A/Puerto Rico/8/34(H1N1)) infected in BALB/c mouse assessed as reduction in viral titer in lung at 0.17 mg/kg, itn administered 11 hrs post infection measured after 59 hrs post infection", "format": "functional, organism-based", "set-up": "dose 0.17 mg/kg", "conditions": "A/Puerto Rico/8/1934(H1N1)", "in_short": "as §2"}, "Influenza A virus [15]": {"tested_on": "Influenza A virus", "assay": "Antimicrobial activity against Influenza A virus (A/Puerto Rico/8/34(H1N1)) infected in BALB/c mouse assessed as reduction in viral titer in lung at 0.17 mg/kg, itn administered 11 hrs post infection measured after 35 hrs post infection", "format": "functional, organism-based", "set-up": "dose 0.17 mg/kg", "conditions": "A/Puerto Rico/8/1934(H1N1)", "in_short": "as §2"}, "Influenza A virus [16]": {"tested_on": "Influenza A virus", "assay": "Antimicrobial activity against Influenza A virus (A/Puerto Rico/8/34(H1N1)) infected in BALB/c mouse assessed as increase in mouse survival at 1.7 mg/kg, itn administered for 7 days before infection", "format": "functional, organism-based", "set-up": "dose 1.7 mg/kg", "conditions": "A/Puerto Rico/8/1934(H1N1)", "in_short": "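Single intranasal dose in saline (50 μl) given to anesthetized female BALB/c mice 7 days before intranasal infection with A/PR/8/34 at 500 PFU, n = 12. Survival was checked daily to day 20. Groups were compared with saline controls by Kaplan-Meier and log-rank test, with Bonferroni adjustment where needed.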"}, "Influenza B virus [17]": {"tested_on": "Influenza B virus", "assay": "Antimicrobial activity against Influenza B virus (B/Hong Kong/05/1972) infected in BALB/c mouse assessed as increase in mouse survival at 1.1 mg/kg, itn administered for 7 days before infection", "format": "functional, organism-based", "set-up": "dose 1.1 mg/kg"}}, "note": "The source made the active and inactive calls. The calls are words filed in the database; no cut-off is given here."}
{"compound": "CC(=O)N[C@H]1[C@H]([C@H](O)[C@H](O)CO)OC(C(=O)O)=C[C@@H]1NC(=N)N", "note": "[ZANAMIVIR]", "values": [{"measurement": "Activity", "setting": "Influenza A virus [1]", "value": "Active"}, {"measurement": "Activity", "setting": "Influenza B virus [2]", "value": "Dose-dependent effect"}, {"measurement": "Activity", "setting": "Influenza B virus [3]", "value": "Dose-dependent effect"}, {"measurement": "Activity", "setting": "Influenza B virus [4]", "value": "Dose-dependent effect"}, {"measurement": "Activity", "setting": "Influenza B virus [5]", "value": 36, "unit": "%"}, {"measurement": "Activity", "setting": "Influenza A virus [6]", "value": "Active"}, {"measurement": "Activity", "setting": "Influenza A virus [7]", "value": "Active"}, {"measurement": "Activity", "setting": "Influenza B virus [8]", "value": "Active"}, {"measurement": "Activity", "setting": "Influenza A virus [9]", "value": "Active"}, {"measurement": "Activity", "setting": "Influenza A virus [10]", "value": "Active"}, {"measurement": "Activity", "setting": "Influenza A virus [11]", "value": "Active"}, {"measurement": "Activity", "setting": "Influenza B virus [12]", "value": "Active"}, {"measurement": "Activity", "setting": "Influenza A virus [13]", "value": "Active"}, {"measurement": "Activity", "setting": "Influenza A virus [14]", "value": "Active"}, {"measurement": "Activity", "setting": "Influenza A virus [15]", "value": "Active"}, {"measurement": "Activity", "setting": "Influenza A virus [16]", "value": "Active"}, {"measurement": "Activity", "setting": "Influenza B virus [17]", "value": "Active"}]}
